Converted amounts (≈) assume the structure as drawn.
Legend:
[1] = Solubility was determined; assay type: physicochemical
Procedure, shortened: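 Aqueous solubility measured in HPLC-grade water by a UV absorptivity method, reported in mg/mL.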

[2] = system: Oocyte; assay: Effect on maxi-K mediated outward current in xenopus laevis oocytes at 20 uM; In soluble; assay type: functional, cell-based; details: Xenopus sp.
Procedure, shortened: (§1)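 Two-electrode voltage clamp of whole-cell outward K+ current in Xenopus laevis oocytes expressing cloned hSlo maxi-K channels. Single drug concentration per line. Current is the iberiotoxin-sensitive fraction, tested in at least five oocytes. Value is the average current as a percentage of drug-free control (100%).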

[3] = Effect on maxi-K mediated outward current in xenopus laevis oocytes at 5 uM; assay type: functional, Xenopus sp., Oocyte; procedure, shortened: as §1
[4] = organism: Oryctolagus cuniculus; assay: Percentage inhibition by the compound in isolated rabbit corpus cavernosum at 10 uM; assay type: functional
Procedure, shortened: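 New Zealand white rabbits (3.4–3.7 kg) euthanized by pentobarbital overdose. Corpus cavernosum strips, 3–5 mm, cut after removal of the tunica and held in modified Krebs-Henseleit bicarbonate buffer at 37 °C. Isometric force recorded. Strips pre-contracted with phenylephrine 3 μM to a steady force, then compound added. Result is % inhibition of force relative to vehicle control; n given per value.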

[5] = Effect on maxi-K mediated outward current in xenopus laevis oocytes at 20 uM; assay type: functional, Xenopus sp., Oocyte; procedure, shortened: as §1

| solubility [1] | Structure (SMILES) | hSlo current [2] | hSlo current [3] | Inhibition [4] | hSlo current [5] |
| --- | --- | --- | --- | --- | --- |
| < 1 µg/mL | CC(C)(C)Sc1c(O)nc2ccc(C(F)(F)F)cc2c1-c1cc(Cl)ccc1O | Insoluble | 73% |  |  |
|  | O=c1[nH]c2cc(C(F)(F)F)ccc2n1-c1cc(Cl)ccc1O |  |  | 31% | 132% |
| < 1 µg/mL | CSc1c(O)nc2ccc(C(F)(F)F)cc2c1-c1cc(Cl)ccc1O |  |  | 22% | 231% |
| 3 µg/mL (≈ 6.98 µM) | OCCCSc1c(O)nc2ccc(C(F)(F)F)cc2c1-c1cc(Cl)ccc1O |  |  | 23% | 242% |
| 190 µg/mL (≈ 426 µM) | OCC(O)CSc1c(O)nc2ccc(C(F)(F)F)cc2c1-c1cc(Cl)ccc1O (centres undefined) |  |  | 31% | 246% |
| 4 µg/mL (≈ 9.62 µM) | OCCSc1c(O)nc2ccc(C(F)(F)F)cc2c1-c1cc(Cl)ccc1O |  |  | 43% | 348% |
| 3 µg/mL (≈ 8.07 µM) | Oc1ccc(Cl)cc1-c1c(S)c(O)nc2ccc(C(F)(F)F)cc12 |  |  |  | 197% |

From ChEMBL document CHEMBL1137183, “4-Aryl-3-(mercapto)quinolin-2-ones: novel maxi-K channel opening relaxants of corporal smooth muscle” (Bioorg Med Chem Lett, 2004)
